# Screens from PubChem BioAssay.
# HNF4A DNA FP: change in binding of human HNF4A to DNA, primary screen, biochemical, fluorescence polarization, FITC-DNA | Hepatocyte nuclear factor 4-alpha (Homo sapiens), P41235 | 1 h | activity change, % at 10 µM | hit rate 0.3% among 360,000 | AID 1224865, 2016; in the data active means activity change above about 30%, passing the limit was not always enough
# Neddylation inh: inhibitors of cullin neddylation, primary screen, biochemical, TR-FRET, uHTS, NAE and Ubc12; NEDD8-conjugating enzyme Ubc12 (Homo sapiens) + NEDD8-activating enzyme E1 regulatory …; inhibition, % at 25 µM; hit rate 0.58% among 360,000; AID 651699, 2012; in the data active means inhibition above about 36%
# TbMetRS inhib: T. brucei MetRS inhibitors, primary screen, biochemical, luminescence; AID 624268, 2012; inhibition, % at 11.9 µM; methionyl-tRNA synthetase (Trypanosoma brucei brucei); purified T. brucei MetRS, ATP depletion, Kinase-Glo luminescence; hit rate 0.4% among 360,000;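 active means inhibition above a per-plate cutoff of the control wells' mean inhibition plus 3 SD, cut at about 5.5% in these data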;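 further: 0% = DMSO wells median and 100% = median of wells with control inhibitor compound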
#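 Test system – parasite MetRS enzyme · Reagent – substrates ATP, L-methionine and bulk Escherichia coli tRNA · Doses – 11.9 µM compound single dose, 0.9% DMSO · Times – 15 min enzyme-compound preincubation, 2 h reaction, 10 min detection, 25 °C · Signal – Kinase-Glo luminescence, ATP depletion format · Controls – DMSO-only wells as low control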
# Rpn11 block: Rpn11 (PSMD14) deubiquitinase inhibitors, primary screen, biochemical, fluorescence polarization, uHTS; inhibition, % at 20 µM; hit rate 0.59% among 360,000; human 26S proteasome, Ub4-pepOG fluorescence polarization; 20S core pre-blocked with epoxomicin; 26S proteasome non-ATPase regulatory subunit 14 (Homo sapiens), O00487;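 active means inhibition at 20 µM, scaled to each plate's controls, above about 33%, limit read from the data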
# Target sequence (O00487 whole entry, looked up): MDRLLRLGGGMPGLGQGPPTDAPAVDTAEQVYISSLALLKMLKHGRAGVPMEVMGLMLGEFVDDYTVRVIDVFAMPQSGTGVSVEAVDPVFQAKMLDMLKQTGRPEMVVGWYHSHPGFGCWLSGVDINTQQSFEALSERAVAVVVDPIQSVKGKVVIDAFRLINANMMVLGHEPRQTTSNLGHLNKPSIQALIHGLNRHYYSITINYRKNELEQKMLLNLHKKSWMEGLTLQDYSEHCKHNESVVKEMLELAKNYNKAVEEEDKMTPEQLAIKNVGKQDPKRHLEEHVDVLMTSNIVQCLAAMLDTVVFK
# CSN inh: inhibitors of CSN-mediated cullin deneddylation, primary screen, biochemical, fluorescence polarization, uHTS | Purified CSN, SCF-Nedd8-OG deneddylation | inhibition, % at 12.5 µM | hit rate 0.38% among 360,000 | AID 651999, 2013;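 active means pattern-corrected inhibition above about 35%, with an unprinted fluorescence ratio check between 0.5 and 1.5, limit read from the data, passing the limit was not always enough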;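 further: 0% = enzyme with substrate and 100% = substrate without enzyme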
# Target sequence (Q92905 whole entry, looked up, one chain of several): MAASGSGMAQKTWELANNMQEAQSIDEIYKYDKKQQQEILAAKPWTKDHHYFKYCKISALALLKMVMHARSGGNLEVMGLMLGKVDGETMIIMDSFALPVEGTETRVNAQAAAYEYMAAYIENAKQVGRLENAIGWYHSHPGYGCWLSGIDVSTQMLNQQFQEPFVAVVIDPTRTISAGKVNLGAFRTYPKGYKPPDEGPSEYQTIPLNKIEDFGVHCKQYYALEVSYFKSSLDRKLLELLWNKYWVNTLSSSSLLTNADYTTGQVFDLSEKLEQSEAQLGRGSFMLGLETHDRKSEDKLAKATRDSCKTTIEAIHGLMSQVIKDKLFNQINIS
#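 Assay system: Purified human Csn5 enzyme expressed in HEK293T cells | Amount: Enzyme 0.24 nM | Measured by: Fluorescence polarization readout | Medium: Tris/NaCl/DTT buffer, pH 7.5 | Compound dosing: One concentration, 12.5 µM, 0.25% DMSO | Times: 90 min incubation of compound, enzyme and substrate at room temperature | Control set: no-enzyme wells high, enzyme-with-substrate wells low | Read-out: % inhibition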
# PREPL inh: PREPL enzyme inhibitors, primary screen, biochemical, fluorescence polarization | recombinant PREPL, fluorescence polarization activity-based probe | inhibition, % at 5.96 µM | hit rate 0.68% among 320,000 | AID 2751, 2010; in the data active means inhibition above about 43%;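 further: 0% = enzyme with DMSO and 100% = wells lacking enzyme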
# Rpn11 confirm: Rpn11 (PSMD14) deubiquitinase inhibitors, confirmation, biochemical, fluorescence polarization, single concentration; inhibition, % at 20 µM; purified human 26S proteasome, Ub4-pepOG fluorescence polarization; proteasome pretreated with epoxomicin; hit rate 29% among 1,900; shares compounds with Rpn11 block
# MMP-2 counter: MMP-2 enzyme inhibition, confirmation, counter-screen for RPN11 inhibitor project, biochemical, fluorescence, single concentration | inhibition, % at 20 µM | shares compounds with Rpn11 block | recombinant MMP-2, FRET peptide cleavage fluorescence | hit rate 4% among 1,900 | AID 602330, 2012;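 further: human MMP-2 activated beforehand with APMA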
# Thrombin inh: bovine thrombin protease inhibition, confirmation, counter-screen for Rpn11 inhibitor project, biochemical, fluorescence polarization, single concentration; inhibition, % at 20 µM; bovine thrombin cleavage of Ub4-pepOG; hit rate 13% among 1,900; shares compounds with Rpn11 block;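 active means mean inhibition at least 40% at 20 µM, or signal 3 deviations below plate average, so some actives read negative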;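 further: plate controls were thrombin with DMSO for no effect and buffer wells lacking thrombin for full effect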
# * = called active by the depositor; i = inactive; x = no result shown. Only some compounds are listed: those with a hit (about 2.4% of all), similar ones and a draw of the others. Unless noted, no stated cut-off is given here; in the data, active means inhibition above about 40%; inactive means the rest.
SMILES,HNF4A DNA FP,Neddylation inh,TbMetRS inhib,Rpn11 block,CSN inh,PREPL inh,Rpn11 confirm,MMP-2 counter,Thrombin inh
COc1ccc(CCNC(=O)c2ccc(Cl)cc2)cc1OC,2.4,-2.7,-1.0,0.6,0.3,-1.5,x,x,x
C=CCn1c(SCC(=O)Nc2ccc(-c3nc4ccc(C)cc4s3)cc2)nnc1-c1ccncc1,36.3,-75.5,-0.4,59.7*,-11.4,11.4,1.9,-4.6,1.1
Cc1ccc2c(=O)n3c(nc2c1)C(Cc1ccc(O)cc1)NC(=O)c1ccc(Cl)cc1-3 (centres undefined),x,x,x,x,x,1.4,x,x,x
C=CC[n+]1c(-c2ccc(OC)c(OC)c2)csc1NNC(=O)Nc1ccccc1,1.4,0.5,-0.2,52.0*,9.9,16.3,-3.2,48.2*,1.0
O=C(CCN1C(=O)NC2(CCCC2)C1=O)Nc1ccc(-c2nc3ccccc3s2)cc1,25.9,36.2,-0.2,53.4*,9.5,19.8,61.3*,33.7,47.6*
O=c1c(O[C@H]2O[C@@H](CO)[C@H](O)[C@@H](O)[C@@H]2O)c(-c2ccc(O)cc2)oc2cc(O)cc(O)c12,-0.6,-38.5,0.6,-11.1,5.4,15.4,x,x,x
COc1ccc(OCCNC(=O)c2ccc(C)cc2)cc1,-0.5,2.4,0.0,40.0*,2.7,-7.7,-15.8,3.2,-25.9
COc1cc(C#Cc2c(-c3cncn3C)n(C)c3ccc(-c4cnc(N5CCOCC5)nc4)cc23)cc(OC)c1,6.6,x,0.0,-0.7,-1.0,33.2,x,x,x
O=[N+]([O-])c1ccc(-c2ccc(/C=N/Nc3nc(N4CCCCC4)nc(N4CCCCC4)n3)o2)cc1,18.7,-19.4,-0.9,57.5*,10.4,x,-1.0,-19.8,-13.5
Cc1ccc(C)c(S(=O)(=O)N2CCN(C(=O)c3ccc(-n4cncn4)c([N+](=O)[O-])c3)CC2)c1,1.7,-16.2,1.1,0.2,-2.0,11.0,x,x,x
O=C(N/N=C/c1cc(Br)ccc1O)Nc1ccccc1,2.4,32.3,-0.4,-5.7,-3.9,25.2,x,x,x
CCOC(=O)CSC1=NC(=O)/C(=C\c2ccc(Cl)cc2)S1,26.5,-8.1,0.4,50.4*,19.1,6.2,74.3*,12.1,66.1*
O=C(N/N=C/c1ccc(-c2ccc([N+](=O)[O-])cc2)o1)c1cccnc1,8.4,-14.9,1.0,84.8*,8.1,2.2,48.8*,-15.1,-17.0
CC(SCc1nc2sc3c(c2c(=O)[nH]1)CCCC3)C(=O)Nc1ccccn1 (centres undefined),24.2,38.5,-0.3,44.8*,5.0,-5.2,39.3,-4.1,29.4
COC(=O)C1=C(O)/C(=C\c2ccc(O)c(OC)c2)N=C1C,3.0,-8.2,-0.4,59.9*,17.8,1.4,19.7,5.7,12.4
Cc1ccc(Cl)cc1Nc1nc(-c2sc(NC(=O)c3ccco3)nc2C)cs1,10.4,10.7,-0.5,8.6,13.7,12.0,x,x,x
COc1cc(Cl)ccc1OCc1cc(C(=O)NC(C)Cc2cccnc2)no1 (centres undefined),1.4,-5.3,-0.4,-0.9,0.2,-1.9,x,x,x
COc1cc(/C=N/NC(=O)c2ccc(O)cc2)ccc1OCC(=O)Nc1cccc([N+](=O)[O-])c1,6.3,-1.8,-0.5,115.6*,16.0,-2.1,8.9,-18.2,-3.2
O=C(CSc1cccc2cccnc12)N1CCCC1,-2.6,x,-0.6,71.1*,2.0,19.4,35.1,-17.8,-15.9
Cc1ccc(SCc2c(C(=O)N/N=C/c3ccc4c(c3)OCO4)nnn2-c2nonc2N)cc1,0.4,32.2,0.3,-4.0,18.6,12.6,x,x,x
Cn1c(CO)cnc1SCc1ccc(Cl)cc1,-2.6,0.4,-0.3,106.9*,5.0,-2.0,-11.8,-47.1,-6.5
COC(=O)[C@@]12C[C@@H](CC(=O)N3CCSCC3)C(=O)N(Cc3ccccc3)C1=CCC(C)(C)C2,2.6,-0.5,-1.2,x,0.9,x,x,x,x
O=C(CS(=O)(=O)c1ccc(Cl)cc1)Nc1nccs1,-0.1,2.9,0.2,-0.9,-3.6,x,x,x,x
Cc1ccc(O)c(N=NC2=C(O)CC(C)(C)CC2=O)c1,24.4,-77.4,-0.9,47.1*,7.5,-2.9,11.3,-86.8,6.2
CC(C)(C)C(=O)Cn1ncc(N2CCOCC2)c(Br)c1=O,1.6,0.7,0.0,-0.8,3.5,5.4,x,x,x
SMILES,HNF4A DNA FP,Neddylation inh,TbMetRS inhib,Rpn11 block,CSN inh,PREPL inh,Rpn11 confirm,MMP-2 counter,Thrombin inh
COc1ccc2c(c1)C1=NN(/C(C)=C/C(C)=O)C(c3cccc(F)c3)C1CC2 (centres undefined),29.0,22.4,2.5,58.8*,5.4,2.0,15.2,-0.2,7.5
O=[N+]([O-])c1ccc(/C=N/Nc2ccccn2)cc1,15.6,-38.0,-2.0,41.8*,10.9,7.1,18.9,-34.6,-2.9
Cc1ccc(-c2nc(CN3CCCCC3CCN3CCCC3=O)c(C)o2)o1 (centres undefined),14.7,20.8,-0.5,40.9*,-5.4,26.5,17.7,4.6,15.8
O=C(N/N=C/c1cccc([N+](=O)[O-])c1)c1cccc(Br)c1,-3.6,-2.2,-0.6,3.0,4.7,12.3,x,x,x
CCc1nc2ccc(C(=O)NCCNC(C)=O)cn2c1N(C)CCCc1ccccc1,1.0,3.3,-0.3,-3.2,1.9,x,x,x,x
CS(=O)(=O)c1ccc(N2CCN(S(=O)(=O)c3cccs3)CC2)c([N+](=O)[O-])c1,2.4,-16.2,-0.2,3.6,7.1,12.5,x,x,x
CC(=O)c1sc2nc(CSc3nncn3C)[nH]c(=O)c2c1C,1.4,-7.8,-0.6,44.4*,-1.4,-0.1,4.0,-74.0,7.7
Cc1ccc(/C=C/C(=O)OCC(=O)Nc2ccccc2Sc2ccccc2)cc1,0.0,-0.7,-0.4,-6.6,-13.7,-5.9,x,x,x
CCCCCCCCCn1c2c(c(=N)c3c1CCC3)CCCC2,2.3,-0.8,0.7,-18.0,-1.9,x,x,x,x
O=C(CCc1nc2sc3c(c2c(=O)[nH]1)CCCC3)NCCc1ccc(Cl)cc1,13.0,-166.7,0.0,39.1,10.0,x,x,x,x
